Source: ChEMBL document CHEMBL4732237, “Discovery of 4-alkoxy-2-aryl-6,7-dimethoxyquinolines as a new class of topoisomerase I inhibitors endowed with potent in vitro anticancer activity” (2021)

Assays:
Format in all cases: functional
Settings in all cases: read-out: GI
T47D = assay: Growth inhibition of human T47D cells at 10 uM incubated for 48 hrs by sulforhodamine B assay relative to control
Method in brief: (§1)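 NCI one-dose screen across a 59-line panel. Cells were grown in RPMI 1640 with 5% FBS and 2 mM L-glutamine, plated and pre-incubated 24 h, then exposed to drug for 48 h at 37 °C, 5% CO2. Adherent cells were fixed with cold TCA (10% final), stained with 0.4% SRB in 1% acetic acid and read at 515 nm. Result is percent growth relative to no-drug control and time-zero cell count.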

SK-MEL-28 = assay: Growth inhibition of human SK-MEL-28 cells at 10 uM incubated for 48 hrs by sulforhodamine B assay relative to control
Method in brief: (§2)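 NCI one-dose screen. Cells grown in RPMI 1640 with 5% FBS and 2 mM L-glutamine, plated and incubated 24 h at 37 °C, 5% CO2. DMSO-dissolved drug added, then 48 h further incubation. Adherent cells fixed with cold TCA, suspension cells fixed after settling. Stained with 0.4% SRB, absorbance read at 515 nm. Reported as percent growth relative to no-drug control and time-zero cell number.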

SF-295 = assay: Growth inhibition of human SF-295 cells at 10 uM incubated for 48 hrs by sulforhodamine B assay relative to control; method in brief: as §2
COLO 205 = assay: Growth inhibition of human COLO 205 cells at 10 uM incubated for 48 hrs by sulforhodamine B assay relative to control
Method in brief: (§3)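 NCI-60 single-dose screen. Cells were grown in RPMI 1640 with 5% FBS and 2 mM L-glutamine and plated 24 h before drug addition. Compound was added at one concentration in DMSO-derived medium and incubated for 48 h at 37 °C in 5% CO2. Read-out was SRB protein stain at 515 nm. Result is percent growth versus the no-drug control and the time-zero cell count; values below 0 indicate lethality.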

LOX IMVI = assay: Growth inhibition of human LOX IMVI cells at 10 uM incubated for 48 hrs by sulforhodamine B assay relative to control; method in brief: as §3
KM12 = assay: Growth inhibition of human KM12 cells at 10 uM incubated for 48 hrs by sulforhodamine B assay relative to control; method in brief: as §3
SK-MEL-2 = assay: Growth inhibition of human SK-MEL-2 cells at 10 uM incubated for 48 hrs by sulforhodamine B assay relative to control; method in brief: as §2
OVCAR-5 = assay: Growth inhibition of human OVCAR-5 cells at 10 uM incubated for 48 hrs by sulforhodamine B assay relative to control; method in brief: as §2
MDA-MB-231 = assay: Growth inhibition of human MDA-MB-231 cells at 10 uM incubated for 48 hrs by sulforhodamine B assay relative to control; method in brief: as §3
MOLT-4 = assay: Growth inhibition of human MOLT-4 cells at 10 uM incubated for 48 hrs by sulforhodamine B assay relative to control; method in brief: as §2
NCI-H226 = assay: Growth inhibition of human NCI-H226 cells at 10 uM incubated for 48 hrs by sulforhodamine B assay relative to control; method in brief: as §2
SNB-75 = assay: Growth inhibition of human SNB-75 cells at 10 uM incubated for 48 hrs by sulforhodamine B assay relative to control; method in brief: as §2
SF-268 = assay: Growth inhibition of human SF-268 cells at 10 uM incubated for 48 hrs by sulforhodamine B assay relative to control; method in brief: as §2
SF-539 = assay: Growth inhibition of human SF-539 cells at 10 uM incubated for 48 hrs by sulforhodamine B assay relative to control; method in brief: as §2
NCI-H522 = assay: Growth inhibition of human NCI-H522 cells at 10 uM incubated for 48 hrs by sulforhodamine B assay relative to control; method in brief: as §2
MDA-MB-435 = assay: Growth inhibition of human MDA-MB-435 cells at 10 uM incubated for 48 hrs by sulforhodamine B assay relative to control; method in brief: as §3
SW-620 = assay: Growth inhibition of human SW-620 cells at 10 uM incubated for 48 hrs by sulforhodamine B assay relative to control; method in brief: as §1
SN12C = assay: Growth inhibition of human SN12C cells at 10 uM incubated for 48 hrs by sulforhodamine B assay relative to control; method in brief: as §2
MCF7 = assay: Growth inhibition of human MCF7 cells at 10 uM incubated for 48 hrs by sulforhodamine B assay relative to control; method in brief: as §3
A498 = assay: Growth inhibition of human A498 cells at 10 uM incubated for 48 hrs by sulforhodamine B assay relative to control; method in brief: as §1
HOP-62 = assay: Growth inhibition of human HOP-62 cells at 10 uM incubated for 48 hrs by sulforhodamine B assay relative to control; method in brief: as §3
UACC-62 = assay: Growth inhibition of human UACC-62 cells at 10 uM incubated for 48 hrs by sulforhodamine B assay relative to control; method in brief: as §1
PC-3 = assay: Growth inhibition of human PC-3 cells at 10 uM incubated for 48 hrs by sulforhodamine B assay relative to control; method in brief: as §2
SK-OV-3 = assay: Growth inhibition of human SK-OV-3 cells at 10 uM incubated for 48 hrs by sulforhodamine B assay relative to control; method in brief: as §2
OVCAR-8 = assay: Growth inhibition of human OVCAR-8 cells at 10 uM incubated for 48 hrs by sulforhodamine B assay relative to control; method in brief: as §2
M14 = assay: Growth inhibition of human M14 cells at 10 uM incubated for 48 hrs by sulforhodamine B assay relative to control; method in brief: as §3
NCI-H23 = assay: Growth inhibition of human NCI-H23 cells at 10 uM incubated for 48 hrs by sulforhodamine B assay relative to control; method in brief: as §2
SK-MEL-5 = assay: Growth inhibition of human SK-MEL-5 cells at 10 uM incubated for 48 hrs by sulforhodamine B assay relative to control; method in brief: as §2
HOP-92 = assay: Growth inhibition of human HOP-92 cells at 10 uM incubated for 48 hrs by sulforhodamine B assay relative to control; method in brief: as §3
NCI-H322M = assay: Growth inhibition of human NCI-H322M cells at 10 uM incubated for 48 hrs by sulforhodamine B assay relative to control; method in brief: as §2
UACC-257 = assay: Growth inhibition of human UACC-257 cells at 10 uM incubated for 48 hrs by sulforhodamine B assay relative to control; method in brief: as §1
MDA-MB-468 = assay: Growth inhibition of human MDA-MB-468 cells at 10 uM incubated for 48 hrs by sulforhodamine B assay relative to control; method in brief: as §3
HL-60(TB) = assay: Growth inhibition of human HL-60(TB) cells at 10 uM incubated for 48 hrs by sulforhodamine B assay relative to control
Method in brief: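 NCI-60 one-dose screen: same culture, 48 h drug exposure and SRB read-out. Reported as percent growth relative to no-drug control and to time-zero cell number; 0–100 means growth inhibition, below 0 means lethality.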

OVCAR-3 = assay: Growth inhibition of human OVCAR-3 cells at 10 uM incubated for 48 hrs by sulforhodamine B assay relative to control; method in brief: as §2
Hs-578T = assay: Growth inhibition of human HS-578T cells at 10 uM incubated for 48 hrs by sulforhodamine B assay relative to control; method in brief: as §3
EKVX = assay: Growth inhibition of human EKVX cells at 10 uM incubated for 48 hrs by sulforhodamine B assay relative to control; method in brief: as §3

SMILES	inhibition of growth at 10 µM (T47D) [%]	inhibition of growth at 10 µM (SK-MEL-28) [%]	inhibition of growth at 10 µM (SF-295) [%]	inhibition of growth at 10 µM (COLO 205) [%]	inhibition of growth at 10 µM (LOX IMVI) [%]	inhibition of growth at 10 µM (KM12) [%]	inhibition of growth at 10 µM (SK-MEL-2) [%]	inhibition of growth at 10 µM (OVCAR-5) [%]	inhibition of growth at 10 µM (MDA-MB-231) [%]	inhibition of growth at 10 µM (MOLT-4) [%]	inhibition of growth at 10 µM (NCI-H226) [%]	inhibition of growth at 10 µM (SNB-75) [%]	inhibition of growth at 10 µM (SF-268) [%]	inhibition of growth at 10 µM (SF-539) [%]	inhibition of growth at 10 µM (NCI-H522) [%]	inhibition of growth at 10 µM (MDA-MB-435) [%]	inhibition of growth at 10 µM (SW-620) [%]	inhibition of growth at 10 µM (SN12C) [%]	inhibition of growth at 10 µM (MCF7) [%]	inhibition of growth at 10 µM (A498) [%]	also measured
COc1cc2nc(-c3ccc(Cl)cc3)cc(OCCCN3CCC(O)CC3)c2cc1OC	62	62	62	62	62	62	62	62	62	62	62	62	62	62	62	62	62	62	62	62	inhibition of growth at 10 µM (HOP-62): 62%; inhibition of growth at 10 µM (UACC-62): 62%; inhibition of growth at 10 µM (PC-3): 62%; inhibition of growth at 10 µM (SK-OV-3): 62%; inhibition of growth at 10 µM (OVCAR-8): 62%; inhibition of growth at 10 µM (M14): 62%; inhibition of growth at 10 µM (NCI-H23): 62%; inhibition of growth at 10 µM (SK-MEL-5): 62%; inhibition of growth at 10 µM (HOP-92): 62%; inhibition of growth at 10 µM (NCI-H322M): 62%; inhibition of growth at 10 µM (UACC-257): 62%; inhibition of growth at 10 µM (MDA-MB-468): 62%; inhibition of growth at 10 µM (HL-60(TB)): 62%; inhibition of growth at 10 µM (OVCAR-3): 62%; inhibition of growth at 10 µM (Hs-578T): 62%; inhibition of growth at 10 µM (EKVX): 62%
COc1cc2nc(-c3ccsc3)cc(OCCCN3CCC(O)CC3)c2cc1OC	32	32	32	32	32	32	32	32	32	32	32	32	32	32	32	32	32	32	32	32	inhibition of growth at 10 µM (HOP-62): 32%; inhibition of growth at 10 µM (UACC-62): 32%; inhibition of growth at 10 µM (PC-3): 32%; inhibition of growth at 10 µM (SK-OV-3): 32%; inhibition of growth at 10 µM (OVCAR-8): 32%; inhibition of growth at 10 µM (M14): 32%; inhibition of growth at 10 µM (NCI-H23): 32%; inhibition of growth at 10 µM (SK-MEL-5): 32%; inhibition of growth at 10 µM (HOP-92): 32%; inhibition of growth at 10 µM (NCI-H322M): 32%; inhibition of growth at 10 µM (UACC-257): 32%; inhibition of growth at 10 µM (MDA-MB-468): 32%; inhibition of growth at 10 µM (HL-60(TB)): 32%; inhibition of growth at 10 µM (OVCAR-3): 32%; inhibition of growth at 10 µM (Hs-578T): 32%; inhibition of growth at 10 µM (EKVX): 32%
COc1cc2nc(-c3ccc(C(F)(F)F)cc3)cc(OCCN3CCOCC3)c2cc1OC	13	13	13	13	13	13	13	13	13	13	13	13	13	13	13	13	13	13	13	13	inhibition of growth at 10 µM (HOP-62): 13%; inhibition of growth at 10 µM (UACC-62): 13%; inhibition of growth at 10 µM (PC-3): 13%; inhibition of growth at 10 µM (SK-OV-3): 13%; inhibition of growth at 10 µM (OVCAR-8): 13%; inhibition of growth at 10 µM (M14): 13%; inhibition of growth at 10 µM (NCI-H23): 13%; inhibition of growth at 10 µM (SK-MEL-5): 13%; inhibition of growth at 10 µM (HOP-92): 13%; inhibition of growth at 10 µM (NCI-H322M): 13%; inhibition of growth at 10 µM (UACC-257): 13%; inhibition of growth at 10 µM (MDA-MB-468): 13%; inhibition of growth at 10 µM (HL-60(TB)): 13%; inhibition of growth at 10 µM (OVCAR-3): 13%; inhibition of growth at 10 µM (Hs-578T): 13%; inhibition of growth at 10 µM (EKVX): 13%
